Results from BindingDB's records for doi:10.1021/jm300138g (Neuraxon, 2012).

Biological target: Sodium-dependent noradrenaline transporter (Homo sapiens, UniProt P23975)
Assay: Displacement of [3H]nisoxetine from human NET expressed in CHO cells after 120 mins by scintillation counting
Procedure, shortened: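 Membranes from hNET-transfected CHO cells (20 μg protein) incubated 120 min at 4 °C with 1 nM [3H]nisoxetine in 50 mM Tris-HCl pH 7.4, 120 mM NaCl, 5 mM KCl. Nonspecific binding defined with 1 μM desipramine. Filtered on PEI-soaked GF/B and counted.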

Chain of Sodium-dependent noradrenaline transporter (P23975 whole entry): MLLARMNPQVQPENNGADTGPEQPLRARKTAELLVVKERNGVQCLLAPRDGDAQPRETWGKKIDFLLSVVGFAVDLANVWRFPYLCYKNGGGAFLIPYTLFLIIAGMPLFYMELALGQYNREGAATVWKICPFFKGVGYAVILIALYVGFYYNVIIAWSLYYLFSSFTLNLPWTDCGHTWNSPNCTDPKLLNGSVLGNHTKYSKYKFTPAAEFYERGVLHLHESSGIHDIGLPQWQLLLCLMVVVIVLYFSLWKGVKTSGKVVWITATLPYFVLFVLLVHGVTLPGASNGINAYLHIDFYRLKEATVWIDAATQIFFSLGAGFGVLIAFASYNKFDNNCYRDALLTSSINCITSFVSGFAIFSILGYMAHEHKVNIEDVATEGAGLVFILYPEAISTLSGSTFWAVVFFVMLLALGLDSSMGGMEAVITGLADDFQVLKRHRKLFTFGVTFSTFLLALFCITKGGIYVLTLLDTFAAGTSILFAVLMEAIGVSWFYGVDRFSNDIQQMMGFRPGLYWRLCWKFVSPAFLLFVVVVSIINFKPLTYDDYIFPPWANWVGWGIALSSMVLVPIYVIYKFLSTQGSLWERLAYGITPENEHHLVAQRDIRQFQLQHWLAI

SMILES: CN(C)C1CC=C(c2c[nH]c3ccc(N=C(N)c4cccs4)cc23)CC1 (stereo unspecified)
- IC50: 550 nM
